We go through 13 molecules from ChEMBL document CHEMBL1914416, “Discovery of pyridine-2-ones as novel class of multidrug resistance (MDR) modulators: first structure-activity relationships” (Bioorg Med Chem, 2011).

Structures are written as SMILES.

Data set [1] concerns the target T1, ATP-dependent translocase ABCB1 (Homo sapiens, UniProt P08183). Description: Reversal of human MDR1-mediated rhodamine 123 uptake in mouse L5178Y cells assessed as fluorescence activity ratio at 10 mM by flow cytometry relative to non p-gp expressing parental cell line. As to conditions: in the assay text read “10 µM” for “10 mM”. The class given is cell-based. In a few lines: (§1)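 Mouse T-lymphoma L5178Y parental and retrovirally transfected P-gp-expressing L5178Y mdr cells were grown in McCoy's 5A with 10% heat-inactivated horse serum and 2 mM L-glutamine; the mdr line was precultured with 60 ng/mL colchicine. Cells (2 × 10^6/mL, serum-free) were preincubated with inhibitor 10 min at rt, then given rhodamine 123 for 20 min at 37 °C. They were washed twice and resuspended in PBS. Uptake was read by flow cytometry (1 × 10^4 cells). FAR is the mdr/parental quotient, each corrected by inhibitor-free controls.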
A general note: In flow cytometry, cells or beads pass a laser one at a time.

Data set [2] deals with T1, ATP-dependent translocase ABCB1. Kind of data set: Reversal of human MDR1-mediated rhodamine 123 uptake in mouse L5178Y cells assessed as fluorescence activity ratio at 1 µM by flow cytometry relative to non p-gp expressing parental cell line.
For the next data set, the system named is L5178Y. Description: Cytotoxicity against mouse L5178Y cells at 20 umol by flow cytometric analysis. The class given is cell-based.
Data set [3] has as its target T1, ATP-dependent translocase ABCB1. Description: Reversal of human MDR1-mediated rhodamine 123 uptake in mouse L5178Y cells assessed as fluorescence activity ratio at 20 umol by flow cytometry relative to non p-gp expressing parental cell line. The class given is cell-based. In a few lines: as §1

T1 sequence (P08183 whole entry): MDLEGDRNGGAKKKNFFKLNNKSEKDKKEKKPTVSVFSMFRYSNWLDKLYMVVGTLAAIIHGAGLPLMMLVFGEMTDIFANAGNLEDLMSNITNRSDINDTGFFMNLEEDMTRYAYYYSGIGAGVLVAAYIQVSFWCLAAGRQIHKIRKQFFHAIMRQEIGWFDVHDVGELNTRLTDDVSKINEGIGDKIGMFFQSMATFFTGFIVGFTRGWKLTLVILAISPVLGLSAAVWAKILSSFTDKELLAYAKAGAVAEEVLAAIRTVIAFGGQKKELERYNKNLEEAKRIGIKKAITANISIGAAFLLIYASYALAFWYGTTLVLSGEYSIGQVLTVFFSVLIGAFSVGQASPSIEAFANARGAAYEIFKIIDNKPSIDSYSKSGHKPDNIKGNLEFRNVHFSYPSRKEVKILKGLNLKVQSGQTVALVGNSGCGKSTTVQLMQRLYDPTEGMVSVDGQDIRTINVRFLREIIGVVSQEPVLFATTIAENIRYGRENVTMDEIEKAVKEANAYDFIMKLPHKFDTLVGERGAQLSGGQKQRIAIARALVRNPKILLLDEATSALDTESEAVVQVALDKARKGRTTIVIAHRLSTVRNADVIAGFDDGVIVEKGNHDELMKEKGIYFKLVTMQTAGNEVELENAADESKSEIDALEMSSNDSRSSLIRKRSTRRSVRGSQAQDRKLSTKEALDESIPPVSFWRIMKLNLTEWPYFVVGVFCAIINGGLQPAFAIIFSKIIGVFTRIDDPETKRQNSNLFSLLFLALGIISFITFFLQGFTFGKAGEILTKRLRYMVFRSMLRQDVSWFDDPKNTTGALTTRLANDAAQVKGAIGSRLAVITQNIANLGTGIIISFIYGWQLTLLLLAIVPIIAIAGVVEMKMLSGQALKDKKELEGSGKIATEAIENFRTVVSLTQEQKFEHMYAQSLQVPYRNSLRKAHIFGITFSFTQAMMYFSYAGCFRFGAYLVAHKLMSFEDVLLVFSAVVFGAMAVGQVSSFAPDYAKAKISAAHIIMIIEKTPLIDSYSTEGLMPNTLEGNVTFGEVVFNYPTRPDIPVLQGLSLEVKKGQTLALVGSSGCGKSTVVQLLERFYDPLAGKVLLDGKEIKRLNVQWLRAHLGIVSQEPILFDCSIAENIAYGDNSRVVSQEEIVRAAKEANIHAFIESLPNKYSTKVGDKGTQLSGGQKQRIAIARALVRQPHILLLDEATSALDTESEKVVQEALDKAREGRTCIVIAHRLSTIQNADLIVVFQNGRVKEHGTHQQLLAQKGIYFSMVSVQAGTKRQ

Regarding `COC(=O)c1c(-c2ccc(OC)cc2)ccn(Cc2ccccc2)c1=O`, the figures for the Ratio in data set [1] and in data set [2] were 1.91 and 0.94, respectively.

In the case of `COC(=O)c1c(-c2ccc(C)cc2)ccn(Cc2ccccc2)c1=O`, the Ratio in data set [1] is listed as 1.75; in data set [2], 0.94.

Take `COc1ccc(CCN(C)CCCC(C#N)(c2ccc(OC)c(OC)c2)C(C)C)cc1OC` (centres undefined) [VERAPAMIL]: the Ratio in data set [1] was 2.94; in data set [2], 0.89.

As for `COC(=O)c1c(Cc2ccccc2)ccn(Cc2ccccc2)c1=O`, the Ratio in data set [1] is listed as 1.68; in data set [2], 1.09.

Turning to `N#Cc1c(-c2ccccc2)ccn(Cc2ccccc2)c1=O`, the results for the Ratio in data set [1] and in data set [2] were 1.71 and 0.99, respectively.

Consider `O=C(OCc1ccccc1)c1c(-c2ccccc2)ccn(Cc2ccccc2)c1=O`, for which the Ratio in data set [1] is recorded as 2.59; in data set [2], 1.22.

Take `COC(=O)c1c(-c2ccccc2)ccn(Cc2ccccc2)c1=O`: the Ratio in data set [1] stood at 1.74; in data set [2] it was 1.06.

With `COc1ccc(-c2ccn(Cc3ccccc3)c(=O)c2C#N)cc1`, the Ratio in data set [1] is recorded as 1.35; in data set [2] it was 1.05. Moreover, the Activity result with L5178Y is “Non-toxic”.

Regarding `N#Cc1c(Cc2ccccc2)ccn(Cc2ccccc2)c1=O`, the Ratio in data set [1] is 1.63; in data set [2], 1.06.

For `Cc1ccc(-c2ccn(Cc3ccccc3)c(=O)c2C#N)cc1`, the Ratio is 1.56 in data set [1] and 0.98 in data set [2].

For `COC(=O)c1c(-c2ccccc2C)ccn(Cc2ccccc2)c1=O`, the Ratio in data set [1] came to 1.51; in data set [2], 1.1.

`Cc1ccccc1-c1ccn(Cc2ccccc2)c(=O)c1C#N`: the Ratio in data set [1] is 1.83; in data set [2], 1.05.

Regarding `COc1ccccc1-c1ccn(Cc2ccccc2)c(=O)c1C#N`, the Ratio in data set [1] was found to be 2.16; in data set [2] it was 1.29; in data set [3], 3.3. Further, the Activity entry with L5178Y was “Non-toxic”.
